Test [1] has as its system HT-1080. The test is described as follows: Induction of cell cycle arrest in human HT1080 cells assessed as accumulation at S phase at 2 uM incubated for 24 hrs by RNase/PI staining based flow cytometric analysis (reference value: 19.59 %). It counts as functional.
Test [2] has as its target MAP kinase p38 (Homo sapiens) (UniProt O15264+Q15759+Q16539+P53778). Nature of the test: Induction of p38 MAPK phosphorylation in human HT-1080 cells at 20 uM after 15 mins by Western blotting analysis.
For test [3], the target named is RAC-alpha serine/threonine-protein kinase (Homo sapiens) (UniProt P31749). The test is described as follows: Inhibition of AKT phosphorylation at Ser473 residue in human HT-1080 cells at 20 uM after 15 mins by Western blotting analysis. To be noted: time 15.0 mins.
Sequence of RAC-alpha serine/threonine-protein kinase (Homo sapiens) (P31749 whole entry): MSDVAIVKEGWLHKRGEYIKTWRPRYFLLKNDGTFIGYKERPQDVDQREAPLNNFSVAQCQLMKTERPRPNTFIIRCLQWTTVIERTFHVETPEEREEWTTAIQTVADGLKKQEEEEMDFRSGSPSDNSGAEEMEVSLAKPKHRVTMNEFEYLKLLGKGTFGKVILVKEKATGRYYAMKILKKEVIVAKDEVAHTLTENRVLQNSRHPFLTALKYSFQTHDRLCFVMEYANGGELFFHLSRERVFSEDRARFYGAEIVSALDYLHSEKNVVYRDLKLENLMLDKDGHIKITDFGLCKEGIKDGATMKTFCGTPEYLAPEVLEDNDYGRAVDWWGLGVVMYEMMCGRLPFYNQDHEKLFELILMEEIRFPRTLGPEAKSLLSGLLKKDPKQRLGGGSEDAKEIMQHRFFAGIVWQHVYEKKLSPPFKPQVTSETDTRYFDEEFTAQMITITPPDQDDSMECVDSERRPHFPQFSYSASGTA
Test [4] has as its system HT-1080. Nature of the test: Induction of cell cycle arrest in human HT1080 cells assessed as accumulation at G0/G1 phase at 2 uM incubated for 24 hrs by RNase/PI staining based flow cytometric analysis (reference value: 32.86 %). It counts as functional.
The test system of test [5] is HT-1080. Nature of the test: Inhibition of ERK phosphorylation in human HT-1080 cells at 20 uM after 15 mins by Western blotting analysis.
The subject of test [6] is HT-1080. The test is described as follows: Induction of cell cycle arrest in human HT1080 cells assessed as accumulation at sub-diploid phase at 2 uM incubated for 24 hrs by RNase/PI staining based flow cytometric analysis (reference value: 5.36 %). It counts as functional.
The next test has as its system PC-3. The test is described as follows: Cytotoxicity against human PC-3 cells assessed as reduction in cell viability incubated for 72 hrs by MTT assay. The conditions noted are these: PC-3, 72 h. It counts as functional, cell-based. In outline:
(§1)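 Cancer lines (MDA-MB-231, HT-1080, PC-3) were grown in DMEM with 10% FBS and penicillin/streptomycin at 37 °C in 5% CO₂. About 5000 cells/well adhered overnight, then serial compound dilutions were added for 72 h, with matching DMSO dilutions (0.5–0.0008% v/v) as controls. MTT (1 mg/ml final, serum-free phenol-red-free DMEM) ran 4 h, was solubilised in 2-propanol, and OD read at 550 nm (ref 690). IC50 is the concentration halving OD versus untreated, mean of three independent experiments.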

A further test relates to MDA-MB-231. Nature of the test: Cytotoxicity against human MDA-MB-231 cells assessed as reduction in cell viability incubated for 72 hrs by MTT assay. The format is functional, cell-based. To be noted: MDA-MB-231, 72 h. In outline: as §1
A general note: Tetrazolium dyes change colour on reduction, which living cells bring about.

Test [7] deals with HT-1080. Nature of the test: Cytotoxicity against human HT-1080 cells assessed as reduction in cell viability incubated for 72 hrs by MTT assay. To be noted: HT-1080, 72 h. The format is functional, cell-based. A digest of the protocol:
as §1

Test [8] relates to HT-1080. Nature of the test: Induction of cell cycle arrest in human HT1080 cells assessed as accumulation at G2/M phase at 2 uM incubated for 24 hrs by RNase/PI staining based flow cytometric analysis (reference value: 47.55 %). The format is functional. A general note: Flow cytometry measures light scatter and fluorescence of single cells or particles in a stream.
For test [9], the system named is HT-1080. The test is described as follows: Induction of apoptosis in human HT-1080 cells assessed as increase in PARP cleavage at 2 uM after 24 hrs by Western blotting analysis.
The test system of the next test is AG1523. Nature of the test: Cytotoxicity against human AG01523 cells assessed as reduction in cell viability incubated for 72 hrs by MTT assay. The format is cell-based. To be noted: AG1523, 72 h.

Calls of active or inactive are those of the source. No cut-off for these calls is given here.

A word on the inhibition: it is how much of the control response was suppressed. The term IC50 denotes the concentration that gives 50% inhibition. For `CN1CCN(c2ccc(NC(=N)c3cc4c(-c5ccccc5)n[nH]c4c(NC4CCCCC4)n3)cc2)CC1`, the Activity in the test on HT-1080 [1] was determined as 14.37%; with HT-1080 [8] it was 41.85%. The outcome (in test [2]; in the test with HT-1080 [9]) was Active. For the same compound, the inhibition in test [3] amounted to 100%. Further, in the test with HT-1080 [4], the “Percentage of cells in G0/G1 phase” value stood at 43.78%. For the same compound, in the test on HT-1080 [5], the inhibition entry was “Active”. Besides, the “Percent of cells in sub-diploid (sub-G1) phase” value (“Percent of cells in sub-diploid” below) in the test on HT-1080 [6] is listed as 13.49%. Further, the IC50 in the test with PC-3 was found to be 4.63 µM; in the test on MDA-MB-231, 1.5 µM; with HT-1080 [7], 0.65 µM; in the test with AG1523 it was 12.3 µM.
For the compound `COc1ccc(Cn2nc(-c3ccccc3)c3cc(C(=N)Nc4ccc(N5CCN(C)CC5)cc4)nc(Nc4cc(OC)c(OC)c(OC)c4)c32)cc1`, the Activity was 64.04% in the test with HT-1080 [1] and 9.29% in the test with HT-1080 [8]. Also, the outcome (in test [2]; in the test on HT-1080 [9]) was Active. The inhibition result (in [3]; with HT-1080 [5]) was “Active” each time. In the test on HT-1080 [4], the “Percentage of cells in G0/G1 phase” value worked out at 26.67%. Besides, in the test on HT-1080 [6], the “Percent of cells in sub-diploid” value was found to be 27.79%. In addition, the 50% inhibitory concentration (IC50) in the test with PC-3 amounted to 1.24 µM; in the test on MDA-MB-231, 0.89 µM; with HT-1080 [7], 1.2 µM; in the test with AG1523 it was 1.81 µM.
With `COc1ccc(Cn2nc(-c3ccccc3)c3cc(C(=N)Nc4ccc(N5CCN(C)CC5)cc4)ncc32)cc1`, the Activity with HT-1080 [1] is on record as 17.27%; with HT-1080 [8], 35.98%. Besides, in test [3], the inhibition was 100%. Besides, in the test with HT-1080 [4], the “Percentage of cells in G0/G1 phase” value is on record as 46.75%. Moreover, in the test with HT-1080 [5], the inhibition result is “Active”. Further, the “Percent of cells in sub-diploid” value in the test with HT-1080 [6] is 17.77%. For the same compound, the half-maximal inhibitory concentration (IC50) in the test on PC-3 amounted to 3.99 µM; in the test on MDA-MB-231, 1.76 µM; in the test with HT-1080 [7], 1.09 µM; in the test on AG1523 it was 10.2 µM. Also, the result in the test with HT-1080 [9] was Active.
Turning to `N=C(Nc1ccccc1)c1cc2c(-c3ccccc3)n[nH]c2c(NC2CCCCC2)n1`, the figures for the Activity with HT-1080 [1] and in the test with HT-1080 [8] were 16.48% and 43.29%, respectively. Moreover, the outcome (in test [2]; with HT-1080 [9]) was Active. Moreover, in the test on HT-1080 [4], the “Percentage of cells in G0/G1 phase” value is 40.23%. Moreover, in the test on HT-1080 [6], the “Percent of cells in sub-diploid” value is reported as 8.27%. Moreover, the concentration for half-maximal inhibition (IC50) is 1.73 µM in the test with PC-3, 1.71 µM in the test with MDA-MB-231, 0.85 µM in the test on HT-1080 [7] and 4.19 µM with AG1523.

Source of the values: ChEMBL document CHEMBL4819061, “New bioactive 5-arylcarboximidamidopyrazolo[3,4-c]pyridines: Synthesis, cytotoxic activity, mechanistic investigation and structure-activity relationships” (Eur J Med Chem, 2021).
